Published values gathered from unrelated publications.
Compare with care: the assays were run in different laboratories.

Compound	tested on	test	test system	setting	quantity	result
CC1=C2C[C@H]3[C@@H](CC[C@@H]4C[C@H](NS(C)(=O)=O)CC[C@@]43C)[C@@H]2CC[C@@]2(C1)O[C@@H]1C[C@H](C)CN[C@H]1[C@H]2C	MB002	cell growth or viability		7 days	IC50	> 10 µM
COC(=O)c1cc(-c2cccc(NC(=S)Nc3ccc(OC)cc3)c2)on1	Mycobacteroides chelonae	microbial growth, broth dilution	ATCC35752	48 h	MIC	> 64 µg/mL
CC(C)c1ccc(/C=C/c2nc3ccccc3c(=O)n2-c2cccc(O)c2)cc1	Enterococcus faecium	microbial growth, broth dilution	NCTC7171		MIC	> 128 µg/mL
O=C(O)c1cc(Cl)ccc1-c1ccc(Cl)cc1C(=O)Nc1ccc2c(c1)Cc1ccccc1-2	Trypanosoma brucei	parasite growth, resazurin		72 h	EC50	28.5 µM
COC(=O)c1cc(-c2cccc(NC(=O)Nc3cccc(F)c3)c2)on1	Mycobacteroides chelonae	microbial growth, broth dilution	ATCC35752	48 h	MIC	> 64 µg/mL
COc1cc(C(=O)NC2CCN(C)CC2)c(F)cc1Nc1ncc2c(n1)N(C1CCCC1)CC(F)(F)C(=O)N2C	MB002	cell growth or viability		7 days	IC50	0.0136 µM
O=C(O)c1ccc(/C=C/c2nc3ccccc3c(=O)n2-c2cccc(O)c2)cc1	Enterococcus faecium	microbial growth, broth dilution	NCTC7171		MIC	64 µg/mL
CO[C@H]1/C=C/O[C@@]2(C)Oc3c(C)c(O)c4c(O)c(c(/C=N/N5CCN(C)CC5)c(O)c4c3C2=O)NC(=O)/C(C)=C\C=C\[C@H](C)[C@H](O)[C@@H](C)[C@@H](O)[C@@H](C)[C@H](OC(C)=O)[C@@H]1C	Mycobacteroides chelonae	microbial growth		72 h	MIC	< 0.78 µM
O=c1c2ccccc2nc(/C=C/c2ccc([N+](=O)[O-])cc2)n1-c1ccccc1O	Enterococcus faecium	microbial growth, broth dilution	NCTC7171		MIC	> 128 µg/mL
COC(=O)c1cc(-c2cccc(NC(=O)Nc3cccc(C#N)c3)c2)on1	Mycobacteroides chelonae	microbial growth, broth dilution	ATCC35752	48 h	MIC	> 64 µg/mL
COc1ccc(/C=C/c2nc3ccccc3c(=O)n2-c2cccc(O)c2)cc1	Enterococcus faecium	microbial growth, broth dilution	NCTC7171		MIC	64 µg/mL
COC(=O)c1cc(-c2cccc(NC(=O)Nc3ccccc3F)c2)on1	Mycobacteroides chelonae	microbial growth, broth dilution	ATCC35752	48 h	MIC	> 64 µg/mL
